Compounds with a hit are over-represented: about 5.8% of the library has one in this group of screens.
IDH1 mut inh – IDH1 R132H (human) inhibition | IDH1 R132H reductase, diaphorase/resazurin fluorescence, 60 min | inhibition, % at 10 µM | hit rate 0.18% among 70,000 | O75874; in the data active = inhibition above about 34%; inconclusive = no clear call, values can overlap the other calls; inactive = below about 11%
Target sequence (O75874 whole entry R132H): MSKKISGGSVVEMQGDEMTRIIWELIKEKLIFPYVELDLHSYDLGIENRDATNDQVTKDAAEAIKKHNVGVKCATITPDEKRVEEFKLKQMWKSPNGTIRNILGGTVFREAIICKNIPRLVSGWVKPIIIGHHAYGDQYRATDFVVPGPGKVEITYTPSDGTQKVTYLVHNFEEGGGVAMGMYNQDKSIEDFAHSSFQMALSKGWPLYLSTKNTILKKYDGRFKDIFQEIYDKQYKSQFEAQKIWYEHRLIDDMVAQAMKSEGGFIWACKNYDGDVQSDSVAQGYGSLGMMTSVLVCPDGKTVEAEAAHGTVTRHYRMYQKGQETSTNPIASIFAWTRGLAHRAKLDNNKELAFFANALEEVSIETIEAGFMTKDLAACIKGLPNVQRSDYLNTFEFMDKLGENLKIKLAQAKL
GASC1 inh – KDM4C (human) demethylase inhibition. AID 720574. Q9H3R0. hit rate 0.15% among 96,000. GST-KDM4C 2-372, H3K9me3 peptide, LANCE TR-FRET. inhibition, % at 12.5 µM;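 active = mean replicate inhibition above about 25%, with at least 55% of replicates also reaching it, limit read from the data, passing the limit was not always enough; inconclusive = only one of those two conditions met; inactive = neither condition met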
Target sequence (Q9H3R0 2-372 limits assumed): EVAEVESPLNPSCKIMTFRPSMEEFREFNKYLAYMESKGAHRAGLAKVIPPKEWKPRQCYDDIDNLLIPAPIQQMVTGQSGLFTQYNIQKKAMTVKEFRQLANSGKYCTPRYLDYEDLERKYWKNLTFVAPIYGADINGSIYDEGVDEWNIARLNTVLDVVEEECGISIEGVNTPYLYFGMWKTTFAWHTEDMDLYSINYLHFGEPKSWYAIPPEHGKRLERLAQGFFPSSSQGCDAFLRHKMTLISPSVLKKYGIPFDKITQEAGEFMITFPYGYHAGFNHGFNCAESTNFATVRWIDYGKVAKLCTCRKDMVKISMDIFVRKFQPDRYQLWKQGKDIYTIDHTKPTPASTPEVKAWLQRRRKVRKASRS
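System: N-terminal GST-fused human GASC-1 (KDM4C) fragment, residues 2-372; amount: enzyme final amount 10 nM; incubation: reaction 30 min RT, detection step 1 h RT; medium: HEPES buffer, pH 7.5, plus ascorbate; technique: LANCE TR-FRET, Eu antibody, ULight-streptavidin, EDTA, ex 340 nm, em 618/671 nm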
Pf Dd2 growth – P. falciparum Dd2 growth inhibition; SYBR Green, 72 h; hits give low values; activity change, % at 10 µM; hit rate 2.3% among 94,000; AID 1159554; in the data active = activity change below about -80%; inconclusive = no clear call, values can overlap the other calls
T cruzi growth-1 – T. cruzi proliferation inhibition. T. cruzi beta-gal in NIH3T3, GalScreen luminescence, 90 h. inhibition, % at 8.34 µM. hit rate 5.9% among 77,000;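 active = mean inhibition above about 93%, with at least 55% of replicates each passing it, limit read from the data, passing the limit was not always enough; inconclusive = only one of those two conditions holds; inactive = neither condition holds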
T cruzi growth-2 – Trypanosoma cruzi proliferation inhibition; shares compounds with T cruzi growth-1; T. cruzi beta-gal in NIH3T3, GalScreen luminescence, 90 h; inhibition, % at 8.35 µM; hit rate 72% among 5,600; AID 651739;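 active = mean replicate inhibition above about 95% and at least 55% of replicates individually reaching it, limit read from the data; inconclusive = only one of the two criteria is met; inactive = neither criterion is met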
T cruzi growth-3 – inhibitors of T. cruzi proliferation | shares compounds with T cruzi growth-1 | T. cruzi beta-gal in NIH3T3, GalScreen luminescence, 90 h | inhibition, % at 2.09 µM | hit rate 21% among 5,600;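 active = mean inhibition above about 95%, with at least 55% of replicates also reaching it, limit read from the data; inconclusive = meets just one of the two conditions; inactive = meets neither condition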
3T3 cytotox – kills mouse NIH/3T3 fibroblasts; shares compounds with T cruzi growth-1; NIH/3T3 viability, CellTiter-Glo ATP luminescence, 90 h; cytotoxicity (signal decrease), % at 8.35 µM; hit rate 14% among 5,600; AID 651742;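 active = mean signal decrease across replicates above about 35% based on untreated-well scatter, with enough replicates individually passing, limit read from the data; inconclusive = no rule stated though some were filed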
NIH3T3 tox 2 – kills mouse NIH/3T3 fibroblasts; inhibition, % at 24.9 µM; hit rate 56% among 5,600; shares compounds with T cruzi growth-1; NIH/3T3 viability, CellTiter-Glo ATP luminescence, 90 h;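 active = mean loss of cell viability signal at or above a set limit, and enough replicates individually reaching it; inconclusive = meets only the mean limit or only the replicate share; inactive = meets neither condition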
Each line names hits and unclear results; the compound was inactive in the other large screens (follow-up assays come after a bar, where shown).

COc1cccc(-c2ccc3c(c2)O[C@@H](CN(C)C(=O)C2CCC2)[C@@H](C)CN([C@@H](C)CO)S3(=O)=O)c1	none (no result: IDH1 mut inh)
O=C(NCCc1ccncc1)[C@H]1[C@H](CO)[C@H]2Cn3c(ccc(-c4ccccc4)c3=O)[C@H]2N1C(=O)C1CC1	none (no result: IDH1 mut inh, Pf Dd2 growth)
COc1ccc(NC(=O)N(C)C[C@@H]2Oc3ccc(NC(=O)c4ccncc4)cc3CC(=O)N([C@H](C)CO)C[C@@H]2C)cc1	none (no result: IDH1 mut inh)
O=S(=O)(N[C@@H]1CC[C@H](CCn2cc(-c3cccc(F)c3)nn2)O[C@@H]1CO)c1ccc(Cl)cc1	none
C[C@@H]1CCCCO[C@@H](CN(C)Cc2ccc(Cl)c(Cl)c2)[C@@H](C)CN([C@@H](C)CO)C(=O)c2cc(NC(=O)Cc3ccccc3)ccc2O1	T cruzi growth-1 98 | T cruzi growth-2 106 | T cruzi growth-3 inactive | 3T3 cytotox inactive | NIH3T3 tox 2 inactive
C[C@H](CO)N1C[C@H](C)[C@H](CN(C)Cc2ccc(C(=O)Nc3ccccc3N)cc2)Oc2c(NC(=O)Nc3ccc(C(F)(F)F)cc3)cccc2C1=O	none (no result: IDH1 mut inh)
CC(=O)N1CCCCN2[C@@H](CO)[C@H](c3ccc(-c4ccc(C)cc4)cc3)[C@@H]2C1	T cruzi growth-1 120 (no result: IDH1 mut inh) | T cruzi growth-2 inactive | T cruzi growth-3 inactive | 3T3 cytotox inconclusive | NIH3T3 tox 2 76
C[C@@H]1CN([C@H](C)CO)C(=O)Cc2cc(NC(=O)Nc3cccc4ccccc34)ccc2O[C@H]1CN(C)Cc1ccc(Oc2ccccc2)cc1	T cruzi growth-1 96.3 | T cruzi growth-2 107.1 | T cruzi growth-3 inactive | 3T3 cytotox inactive | NIH3T3 tox 2 inactive
C/C=C/c1ccc2c(c1)O[C@H](CN(C)S(=O)(=O)c1ccccc1OC)[C@H](C)CN([C@@H](C)CO)S2(=O)=O	none (no result: Pf Dd2 growth)
C[C@H]1CCCCO[C@H](CN(C)Cc2ccc(C(F)(F)F)cc2)[C@@H](C)CN([C@@H](C)CO)C(=O)c2cc(NC(=O)Nc3ccc(F)cc3)ccc2O1	none (no result: IDH1 mut inh)
O=C(c1cnccn1)N1CC[C@@H]2[C@H]1c1cc(-c3cccc(F)c3)ccc1N[C@@H]2CO	T cruzi growth-1 100.6 (no result: IDH1 mut inh) | T cruzi growth-2 103.8 | T cruzi growth-3 inactive | 3T3 cytotox inactive | NIH3T3 tox 2 41.4
Cc1noc(C)c1S(=O)(=O)Nc1ccc2c(c1)C(=O)N([C@@H](C)CO)C[C@H](C)[C@H](CN(C)C(=O)Nc1ccc(C(F)(F)F)cc1)OCCCC[C@H](C)O2	none
COc1ccc(CN2C[C@@H](C)[C@@H](OC)CN(C)C(=O)c3cc(NC(=O)c4nc5ccccc5s4)ccc3OC[C@@H]2C)cc1	none (no result: T cruzi growth-1)
C[C@H](CO)N1C[C@H](C)[C@H](CN(C)C(=O)Nc2ccc3c(c2)OCO3)Oc2cc(C#Cc3cccnc3)ccc2S1(=O)=O	Pf Dd2 growth inconclusive, T cruzi growth-1 101 | T cruzi growth-2 inactive | T cruzi growth-3 inactive | 3T3 cytotox inactive | NIH3T3 tox 2 inactive
C[C@H]1CN([C@@H](C)CO)C(=O)Cc2cc(NC(=O)Nc3ccccc3)ccc2O[C@@H]1CN(C)C(=O)NC1CCCCC1	none
O=C(Nc1ccccc1)N1CCCCN2[C@@H](CO)[C@H](c3ccc(C#Cc4ccccc4)cc3)[C@@H]2C1	none (no result: IDH1 mut inh)
COc1cccc(NC(=O)N(C)C[C@H]2Oc3ncc(C#Cc4ccccc4)cc3C(=O)N([C@@H](C)CO)C[C@H]2C)c1	T cruzi growth-1 inconclusive (no result: IDH1 mut inh, GASC1 inh) | T cruzi growth-2 105 | T cruzi growth-3 inactive | 3T3 cytotox inactive | NIH3T3 tox 2 38
COc1ccc(S(=O)(=O)N(C)C[C@H]2OCCCC[C@H](C)Oc3ccc(NC(=O)Nc4cccc5ccccc45)cc3C(=O)N([C@@H](C)CO)C[C@@H]2C)cc1	none (no result: IDH1 mut inh)
CCC(=O)N1[C@H](CO)[C@H](c2ccc(-c3ccccc3)cc2)[C@H]1CNC(=O)COC	none (no result: IDH1 mut inh, T cruzi growth-1)
C[C@@H]1CN([C@@H](C)CO)C(=O)c2cccc(NC(=O)c3ccncc3)c2O[C@@H]1CN(C)Cc1ccccc1	none (no result: IDH1 mut inh)
C[C@H](CO)N1C[C@H](C)[C@@H](CN(C)C(=O)Cc2ccccn2)Oc2cc(C#Cc3ccccc3)ccc2S1(=O)=O	none
C[C@@H]1CN([C@H](C)CO)C(=O)c2cc(C#CC3CC3)cnc2O[C@@H]1CN(C)C(=O)Nc1ccccc1	T cruzi growth-1 107 | T cruzi growth-2 inactive | T cruzi growth-3 inactive | 3T3 cytotox inactive | NIH3T3 tox 2 inactive
C[C@@H]1CCCCO[C@@H](CN(C)Cc2ccc(Cl)c(Cl)c2)[C@@H](C)CN([C@H](C)CO)C(=O)c2cc(NC(=O)Nc3ccc4c(c3)OCO4)ccc2O1	T cruzi growth-1 104 | T cruzi growth-2 104 | T cruzi growth-3 inactive | 3T3 cytotox inactive | NIH3T3 tox 2 inactive
CN(C)CC(=O)N1[C@H](C(=O)NC2CCC2)[C@@H](CO)[C@@H]2Cn3c(ccc(-c4cccc(F)c4)c3=O)[C@@H]21	none (no result: IDH1 mut inh)
O=C(Nc1ccc(C(F)(F)F)cc1)Nc1ccc2c(c1)[C@@H]1C[C@@H](CC(=O)N3CCc4ccccc4C3)O[C@H](CO)[C@@H]1O2	T cruzi growth-1 138 | T cruzi growth-2 97 | T cruzi growth-3 inconclusive | 3T3 cytotox inactive | NIH3T3 tox 2 104
COc1ccc(NC(=O)N(C)C[C@@H]2Oc3ncc(C#Cc4ccc(C(F)(F)F)cc4)cc3C(=O)N([C@H](C)CO)C[C@@H]2C)cc1	T cruzi growth-1 108 | T cruzi growth-2 101 | T cruzi growth-3 inconclusive | 3T3 cytotox inactive | NIH3T3 tox 2 104
O=C(c1ccccn1)N1CC[C@@H]2[C@@H](CO)Nc3ccc(-c4ccccc4)cc3[C@@H]21	T cruzi growth-1 105 (no result: IDH1 mut inh) | T cruzi growth-2 101 | T cruzi growth-3 inactive | 3T3 cytotox inactive | NIH3T3 tox 2 inactive
C[C@@H]1CN([C@@H](C)CO)S(=O)(=O)c2ccc(C#CC3CC3)cc2O[C@H]1CN(C)C(=O)Nc1cc(F)ccc1F	T cruzi growth-1 104 (no result: IDH1 mut inh) | T cruzi growth-2 106 | T cruzi growth-3 inactive | 3T3 cytotox 38 | NIH3T3 tox 2 33
Cc1noc(C)c1S(=O)(=O)Nc1ccc2c(c1)C(=O)N([C@H](C)CO)C[C@H](C)[C@H](CN(C)C(=O)Nc1ccc(C(F)(F)F)cc1)OCCCC[C@H](C)O2	none
CC(=O)NC[C@H]1[C@H](c2ccc(-c3cccnc3)cc2)[C@H](CO)N1C(=O)C1CC1	T cruzi growth-1 111 (no result: IDH1 mut inh) | T cruzi growth-2 inactive | T cruzi growth-3 inactive | 3T3 cytotox inactive | NIH3T3 tox 2 inactive
C[C@@H]1CCCCO[C@H](CN(C)Cc2ccc(C(F)(F)F)cc2)[C@@H](C)CN([C@H](C)CO)C(=O)c2cc(NC(=O)c3ccccc3)ccc2O1	none (no result: IDH1 mut inh)

Assay outcomes: PubChem BioAssay, Broad Institute
